Experimental findings from ChEMBL document CHEMBL1132437, “Synthesis and antimicrobial activity of 4H-4-oxoquinolizine derivatives: consequences of structural modification at the C-8 position” (1999) are described below.

What all share (format): functional
One assay deals with Enterococcus faecium. Put plainly: In vitro antibacterial activity against gram-positive Enterococcus faecium ATCC 8043. A digest of the protocol:
(§1)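 Agar dilution MIC determination following the National Committee for Clinical Laboratory Standards recommendations.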

The next assay concerns Escherichia coli. Put plainly: In vitro antibacterial activity against gram negative Escherichia coli KNK 437. A digest of the protocol: as §1
The next assay has as its system Burkholderia cepacia. Put plainly: In vitro antibacterial activity against gram negative Pseudomonas cepacia 2961. A digest of the protocol: as §1
Assay [1] concerns Staphylococcus aureus. The assay can be described thus: In vitro antibacterial activity against gram-positive Staphylococcus aureus 1775. A digest of the protocol: as §1
Assay [2] concerns Staphylococcus aureus. Put plainly: In vitro antibacterial activity against gram-positive Staphylococcus aureus NCTC 10649M. A digest of the protocol:
as §1

The subject of assay [3] is Pseudomonas aeruginosa. The assay can be described thus: In vitro antibacterial activity against Gram-negative Pseudomonas aeruginosa 5007. A digest of the protocol:
as §1

The subject of the next assay is Streptococcus pyogenes. Put plainly: In vitro antibacterial activity against gram positive Streptococcus pyogenes 930. A digest of the protocol:
as §1

Assay [4] concerns Pseudomonas aeruginosa. The assay can be described thus: In vitro antibacterial activity against gram negative P. aeruginosa DPHP 5263. A digest of the protocol:
as §1

Where [5] appears, read: Enterococcus faecium, ATCC 8043, read-out: MIC.
The mark [6] stands for this setting: Escherichia coli, read-out: MIC.
The mark [7] stands for this setting: Burkholderia cepacia, read-out: MIC.
The mark [8] stands for this setting: Staphylococcus aureus, read-out: MIC.
Where [9] appears, read: Staphylococcus aureus, NCTC 10649, read-out: MIC.
[10] abbreviates: Pseudomonas aeruginosa, read-out: MIC.
Where [11] appears, read: Streptococcus pyogenes, read-out: MIC.
The mark [12] stands for this setting: Pseudomonas aeruginosa, DPHP 5263, read-out: MIC.

SMILES strings stand for the structures. In brackets after ≈: the same amount, converted by molar mass.

For the compound `Cc1c(N2CCC(CN)C2)c(F)cn2c(=O)c(C(=O)O)cc(C3CC3)c12` (centres undefined), the MIC in the assay on Enterococcus faecium (setting [5]) turned out to be 0.01 µg/mL (≈ 0.0278 µM); with Escherichia coli (setting [6]), 0.05 µg/mL (≈ 0.139 µM); in the assay with Burkholderia cepacia (setting [7]) it was 0.39 µg/mL (≈ 1.09 µM); in the assay on Staphylococcus aureus [1] (setting [8]), 0.39 µg/mL (≈ 1.09 µM); in the assay on Staphylococcus aureus [2] (setting [9]) it was 0.002 µg/mL (≈ 0.00556 µM).

As to `Cc1c(N2C[C@@H]3CCCN[C@@H]3C2)c(F)cn2c(=O)c(C(=O)O)cc(C3CC3)c12`, the MIC was 0.1 µg/mL (≈ 0.259 µM) in the assay on Enterococcus faecium (setting [5]); 0.1 µg/mL (≈ 0.259 µM) in the assay with Escherichia coli (setting [6]); 0.39 µg/mL (≈ 1.01 µM) in the assay on Pseudomonas aeruginosa [3] (setting [10]); 1.56 µg/mL (≈ 4.05 µM) in the assay with Burkholderia cepacia (setting [7]); 0.78 µg/mL (≈ 2.02 µM) in the assay on Staphylococcus aureus [1] (setting [8]); 0.02 µg/mL (≈ 0.0519 µM) with Staphylococcus aureus [2] (setting [9]). Also, in the assay with Streptococcus pyogenes (setting [11]), the MIC was found to be 0.05 µg/mL (≈ 0.13 µM).

With `Cc1c(N2CC[C@@H]3CNC[C@@H]32)c(F)cn2c(=O)c(C(=O)O)cc(C3CC3)c12`, the MIC amounted to 0.1 µg/mL (≈ 0.269 µM) in the assay on Enterococcus faecium (setting [5]); 0.2 µg/mL (≈ 0.538 µM) in the assay on Escherichia coli (setting [6]); 3.1 µg/mL (≈ 8.35 µM) with Burkholderia cepacia (setting [7]); 6.2 µg/mL (≈ 16.7 µM) with Staphylococcus aureus [1] (setting [8]); 0.05 µg/mL (≈ 0.135 µM) in the assay on Staphylococcus aureus [2] (setting [9]).

Turning to `Cc1c(N2CC[C@@H]3CCNC[C@@H]32)c(F)cn2c(=O)c(C(=O)O)cc(C3CC3)c12`, the MIC with Enterococcus faecium (setting [5]) was determined as 0.2 µg/mL (≈ 0.519 µM); with Escherichia coli (setting [6]) it was 0.39 µg/mL (≈ 1.01 µM); with Pseudomonas aeruginosa [3] (setting [10]), 0.78 µg/mL (≈ 2.02 µM); in the assay with Pseudomonas aeruginosa [4] (setting [12]), 6.2 µg/mL (≈ 16.1 µM); in the assay on Burkholderia cepacia (setting [7]), 3.1 µg/mL (≈ 8.04 µM); in the assay with Staphylococcus aureus [1] (setting [8]) it was 6.2 µg/mL (≈ 16.1 µM). Also, the MIC in the assay with Staphylococcus aureus [2] (setting [9]) was 0.05 µg/mL (≈ 0.13 µM).

For `CN[C@H]1CCN(c2c(F)cn3c(=O)c(C(=O)O)cc(C4CC4)c3c2C)C1`, the MIC is 0.1 µg/mL (≈ 0.278 µM) with Enterococcus faecium (setting [5]); 0.05 µg/mL (≈ 0.139 µM) in the assay with Escherichia coli (setting [6]); 0.2 µg/mL (≈ 0.556 µM) in the assay with Pseudomonas aeruginosa [3] (setting [10]); 1.56 µg/mL (≈ 4.34 µM) in the assay with Burkholderia cepacia (setting [7]); 1.56 µg/mL (≈ 4.34 µM) in the assay with Staphylococcus aureus [1] (setting [8]); 0.02 µg/mL (≈ 0.0556 µM) in the assay with Staphylococcus aureus [2] (setting [9]). Also, the MIC with Streptococcus pyogenes (setting [11]) amounted to 0.05 µg/mL (≈ 0.139 µM).

As to `Cc1c(N2C[C@@H]3OCC[C@]3(CN)C2)c(F)cn2c(=O)c(C(=O)O)cc(C3CC3)c12`, the MIC in the assay on Enterococcus faecium (setting [5]) was 0.05 µg/mL (≈ 0.125 µM); in the assay with Escherichia coli (setting [6]) it was 0.2 µg/mL (≈ 0.498 µM); in the assay on Pseudomonas aeruginosa [3] (setting [10]), 0.39 µg/mL (≈ 0.972 µM); in the assay on Pseudomonas aeruginosa [4] (setting [12]) it was 6.2 µg/mL (≈ 15.4 µM); with Burkholderia cepacia (setting [7]) it was 3.1 µg/mL (≈ 7.72 µM); in the assay on Staphylococcus aureus [1] (setting [8]) it was 0.78 µg/mL (≈ 1.94 µM). Besides, the MIC in the assay on Staphylococcus aureus [2] (setting [9]) was found to be 0.005 µg/mL (≈ 0.0125 µM).

Regarding `Cc1c(N2CCC(CN)(C(F)(F)F)C2)c(F)cn2c(=O)c(C(=O)O)cc(C3CC3)c12` (centres undefined), the minimum inhibitory concentration (MIC) in the assay with Enterococcus faecium (setting [5]) was 0.2 µg/mL (≈ 0.468 µM); in the assay with Escherichia coli (setting [6]) it was 0.39 µg/mL (≈ 0.912 µM); in the assay on Pseudomonas aeruginosa [3] (setting [10]) it was 1.56 µg/mL (≈ 3.65 µM); with Pseudomonas aeruginosa [4] (setting [12]) it was 25 µg/mL (≈ 58.5 µM); with Burkholderia cepacia (setting [7]), 6.2 µg/mL (≈ 14.5 µM); in the assay with Staphylococcus aureus [1] (setting [8]), 0.39 µg/mL (≈ 0.912 µM). Further, the MIC in the assay on Staphylococcus aureus [2] (setting [9]) came to 0.02 µg/mL (≈ 0.0468 µM); with Streptococcus pyogenes (setting [11]) it was 0.1 µg/mL (≈ 0.234 µM).

For the compound `Cc1c(N2CCC(O)C2)c(F)cn2c(=O)c(C(=O)O)cc(C3CC3)c12` (centres undefined), the MIC with Enterococcus faecium (setting [5]) came out at 0.05 µg/mL (≈ 0.144 µM); in the assay on Escherichia coli (setting [6]), 0.2 µg/mL (≈ 0.577 µM); in the assay on Burkholderia cepacia (setting [7]), 0.1 µg/mL (≈ 0.289 µM); in the assay with Staphylococcus aureus [1] (setting [8]), 0.2 µg/mL (≈ 0.577 µM); in the assay with Staphylococcus aureus [2] (setting [9]), 0.005 µg/mL (≈ 0.0144 µM).

Consider `Cc1c(N2CC[C@@H](N)C2)c(F)cn2c(=O)c(C(=O)O)cc(C3CC3)c12`, for which the MIC in the assay on Enterococcus faecium (setting [5]) was determined as 0.05 µg/mL (≈ 0.145 µM); in the assay on Escherichia coli (setting [6]), 0.05 µg/mL (≈ 0.145 µM); in the assay with Burkholderia cepacia (setting [7]) it was 0.78 µg/mL (≈ 2.26 µM); in the assay on Staphylococcus aureus [1] (setting [8]), 1.56 µg/mL (≈ 4.52 µM); with Staphylococcus aureus [2] (setting [9]) it was 0.02 µg/mL (≈ 0.0579 µM).

As to `Cc1c(N2CC[C@H](C)[C@H](N)C2)c(F)cn2c(=O)c(C(=O)O)cc(C3CC3)c12` (stereo in doubt), the MIC against Enterococcus faecium turned out to be 0.2 µg/mL (≈ 0.536 µM); in the assay with Escherichia coli, 0.2 µg/mL (≈ 0.536 µM); with Pseudomonas aeruginosa [3] it was 0.78 µg/mL (≈ 2.09 µM); against Burkholderia cepacia, 1.56 µg/mL (≈ 4.18 µM); against Staphylococcus aureus [1], 1.56 µg/mL (≈ 4.18 µM); in the assay on Staphylococcus aureus [2], 0.05 µg/mL (≈ 0.134 µM). The MIC with Streptococcus pyogenes came out at 0.1 µg/mL (≈ 0.268 µM).

Turning to `Cc1c(N2C[C@@H](N)[C@@H](C3CC3)C2)c(F)cn2c(=O)c(C(=O)O)cc(C3CC3)c12` (stereo in doubt), the MIC worked out at 0.05 µg/mL (≈ 0.13 µM) against Enterococcus faecium; 0.1 µg/mL (≈ 0.259 µM) against Escherichia coli; 12.5 µg/mL (≈ 32.4 µM) with Pseudomonas aeruginosa [4]; 0.39 µg/mL (≈ 1.01 µM) with Staphylococcus aureus [1]; 0.005 µg/mL (≈ 0.013 µM) against Staphylococcus aureus [2]; 0.02 µg/mL (≈ 0.0519 µM) in the assay with Streptococcus pyogenes.
